Measured values reported in paper PMC4511165 (Biochemistry, 2015).
“Also recorded” adds a separate entry of the source.

Experiments:
[1] = biological target: T1, MMP-8 (Homo sapiens, UniProt P22894); assay: Inhibition of MMP-8 by non-cleaved peptomers; assay type: biochemical; details: MS-1 up to 200 µM; concentration for MS-2 not given; data not shown
[2] = biological target: MMP-14/MT1-MMP (Homo sapiens, UniProt P50281); assay: Inhibition of MT1-MMP by non-cleaved peptomers; assay type: biochemical; details: MS-1 up to 200 µM; concentration for MS-2 not given; data not shown
[3] = biological target: T2, MMP-1 (Homo sapiens, UniProt P03956); assay: Inhibition of MMP-1 by non-cleaved peptomers; assay type: biochemical; details: MS-1 up to 200 µM; concentration for MS-2 not given; data not shown
T2 sequence (P03956 100-469): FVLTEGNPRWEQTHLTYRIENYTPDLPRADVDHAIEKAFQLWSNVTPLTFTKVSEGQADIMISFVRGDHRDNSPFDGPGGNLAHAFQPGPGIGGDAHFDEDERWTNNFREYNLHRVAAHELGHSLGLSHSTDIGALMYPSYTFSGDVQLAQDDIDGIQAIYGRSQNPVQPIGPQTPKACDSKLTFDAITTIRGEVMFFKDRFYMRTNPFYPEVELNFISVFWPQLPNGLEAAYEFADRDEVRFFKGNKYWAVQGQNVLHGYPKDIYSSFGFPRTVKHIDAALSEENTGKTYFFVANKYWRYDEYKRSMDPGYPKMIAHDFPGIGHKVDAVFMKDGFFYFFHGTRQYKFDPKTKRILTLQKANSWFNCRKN

[4] = biological target: T3, MMP-13 (Homo sapiens, UniProt P45452); assay: Inhibition of MMP-13 by non-cleaved peptomers; assay type: biochemical; details: MS-1 up to 200 µM; concentration for MS-2 not given; data not shown
[5] = CD thermal transition; assay type: physicochemical; details: decrease relative to α1(I)772–786 THP
[6] = biological target: T2, MMP-1; assay: Hydrolysis of fluorogenic; assay type: biochemical; details: 30 °C; for hydrolysis of fluorogenic peptomer by MMP-1: FRET kinetic assay, TSB*Zn buffer
Method in brief: (§1)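 Enzymes were activated with 1 mM […] at 37 °C for 60 min and diluted in TSB*Zn. The Mca/Dnp substrate was equilibrated in TSB at 4 °C for 24 h and quantified at 363 nm (εDnp 15900 M−1 cm−1). Twelve 1:1 dilutions were made from a 100 µM stock, and enzyme was added from a 100 nM 20× stock. Fluorescence was read every 8 s for 600 s at 30 °C, with a final read at 24 h. The 25 µM sample was analysed by HPLC for % cleavage; triplicate.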

[7] = biological target: T3, MMP-13; assay: Hydrolysis of fluorogenic; assay type: biochemical
Method in brief: as §1

[8] = biological target: T1, MMP-8; assay: Hydrolysis of fluorogenic; assay type: biochemical; details: 30 °C; for hydrolysis of fluorogenic peptomer by MMP-8: FRET kinetic assay, TSB*Zn buffer
Method in brief: as §1

[9] = biological target: T4, MMP-14/MT1-MMP (ectodomain, soluble MT1-MMP) (Homo sapiens, UniProt P50281); assay: Hydrolysis of fluorogenic; assay type: biochemical
Method in brief: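 Soluble ectodomain was activated with 0.1 equiv trypsin-3 for 1 h at 37 °C, quenched with AEBSF and diluted in TSB*Zn. The Mca/Dnp substrate was equilibrated in TSB at 4 °C for 24 h and quantified at 363 nm. Twelve 1:1 dilutions were made from a 100 µM stock, and enzyme was added from a 100 nM 20× stock. Fluorescence was read every 8 s for 600 s at 30 °C, with a final read at 24 h. The 25 µM sample was analysed by HPLC for % cleavage; triplicate.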

[10] = biological target: T4, MMP-14/MT1-MMP (ectodomain, soluble MT1-MMP); assay: HPLC-monitored hydrolysis of peptomeric THPs by MT1-MMP; assay type: biochemical; details: room temperature, 24 h; MALDI-TOF MS / HPLC of products
Method in brief: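 Soluble ectodomain was activated with 0.1 equiv trypsin-3 for 1 h at 37 °C. Trypsin was quenched with 100 equiv AEBSF for 15 min at room temperature, then the enzyme was diluted in cold TSB*Zn (pH 7.5). Substrates were pre-equilibrated in TSB at 4 °C for 24 h. Reactions used 20 nM enzyme at 1:1000 enzyme:substrate for 24 h at room temperature (some also at 37 °C). Reactions were quenched with 50 mM EDTA; triplicate RP-HPLC integration at 220 nm, MALDI-TOF for products.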

[11] = biological target: T1, MMP-8; assay: HPLC-monitored hydrolysis of peptomeric THPs by MMP-8; assay type: biochemical; details: room temperature, 24 h; MALDI-TOF MS / HPLC of products
Method in brief: (§2)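 Full-length human enzymes were activated with 1 mM […] for 60 min at 37 °C, then diluted to 100 nM in ice-cold TSB*Zn (Tris, NaCl, CaCl2, ZnCl2, Brij-35, pH 7.5). Substrates were pre-equilibrated in TSB at 4 °C for 24 h. Reactions used 20 nM enzyme at 1:1000 enzyme:substrate for 24 h at room temperature (some also at 37 °C). Reactions were quenched with 50 mM EDTA; triplicate RP-HPLC peak integration at 220 nm, with MALDI-TOF identifying products.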

[12] = biological target: T2, MMP-1; assay: HPLC-monitored hydrolysis of peptomeric THPs by MMP-1; assay type: biochemical; details: room temperature, 24 h; MALDI-TOF MS / HPLC of products
Method in brief: as §2

[13] = biological target: T3, MMP-13; assay: HPLC-monitored hydrolysis of peptomeric THPs by MMP-13; assay type: biochemical; details: 24 h; for cleavage site, MMP-13: room temperature, MALDI-TOF MS / HPLC of products
Method in brief: as §2

[14] = biological target: MMP-3 (Homo sapiens, UniProt P08254); assay: Hydrolysis of Ac-pfTHP-1 by noncollagenolytic MMP-3; assay type: biochemical; details: data not shown
Chain of MMP-3 (P08254 100-477, species assumed): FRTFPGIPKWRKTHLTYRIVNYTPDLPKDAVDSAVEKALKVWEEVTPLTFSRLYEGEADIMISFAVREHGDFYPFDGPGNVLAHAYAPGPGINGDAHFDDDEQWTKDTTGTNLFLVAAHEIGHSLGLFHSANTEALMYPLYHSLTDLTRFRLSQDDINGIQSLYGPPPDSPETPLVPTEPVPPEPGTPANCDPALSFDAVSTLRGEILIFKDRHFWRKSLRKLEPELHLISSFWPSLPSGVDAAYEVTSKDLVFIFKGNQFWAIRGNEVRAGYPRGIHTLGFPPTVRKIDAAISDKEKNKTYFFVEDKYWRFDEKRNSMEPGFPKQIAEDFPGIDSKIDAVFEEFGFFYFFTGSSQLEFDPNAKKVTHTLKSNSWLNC

[15] = RP-HPLC, 25 µM peptomer, 24 h, data not shown
[16] = RP-HPLC, 25 µM peptomer, 30 °C, 24 h, data not shown

T1 sequence (P22894 101-467): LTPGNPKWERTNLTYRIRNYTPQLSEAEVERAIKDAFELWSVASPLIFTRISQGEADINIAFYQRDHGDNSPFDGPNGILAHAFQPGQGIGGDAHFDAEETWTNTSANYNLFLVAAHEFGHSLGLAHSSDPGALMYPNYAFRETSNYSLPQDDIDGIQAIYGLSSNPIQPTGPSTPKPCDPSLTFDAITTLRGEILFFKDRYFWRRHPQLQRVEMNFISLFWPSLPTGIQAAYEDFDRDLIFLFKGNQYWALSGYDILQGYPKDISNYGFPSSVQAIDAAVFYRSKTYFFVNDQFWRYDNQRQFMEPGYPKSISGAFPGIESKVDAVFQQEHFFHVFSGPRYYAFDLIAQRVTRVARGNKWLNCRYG

(GPO)4-GPQG-NIle-AGQRGVVGLO(GPO)4-NH2 [MS-1]
inhibition of MMP-8 [1]: No inhibition | inhibition of MT1-MMP [2]: No inhibition | inhibition of MMP-1 [3]: No inhibition | inhibition of MMP-13 [4]: No inhibition

(GPO)4G-Sar-QGIAGQRGVVGLO(GPO)4-NH2 [MS-4]
Tm lower than that of parent THP by [5]: 4 °C

(GPO)4GP-Lys(Mca)-G-Sar-AGQRGV-Lys(Dnp)-G- NLeu-O(GPO)4-NH2 [pfTHP-1]
hydrolysis of fluorogenic peptomer by MMP-1 [6]: unable to hydrolyze | cleavage site of fluorogenic peptomer, MMP-13 [7]: between Gly778 and Gln779 | hydrolysis of fluorogenic peptomer by MMP-8 [8]: unable to hydrolyze | cleavage sites of fluorogenic peptomer, MT1-MMP [9]: Gly781–Val782 and Arg780–Gly781 bonds

(GPO)4GPQ-Sar-IAGQRGVVG-NLeu-GLO(GPO)4- NH2 [MS-9]
cleavage site, MT1-MMP [10]: between Sar775 and Ile776 | cleavage site, MMP-8 [11]: between Sar775 and Ile776 | cleavage site, MMP-1 [12]: between Sar775 and Ile776 | cleavage site, MMP-13 [13]: between Sar775 and Ile776 | Tm lower than that of parent THP by [5]: 13.5 °C

(GPO)4GPQ-Sar-IAGQRGVVGLO(GPO)4-NH2 [MS-3]
cleavage site, MT1-MMP [10]: between Sar775 and Ile776 | cleavage site, MMP-8 [11]: between Sar775 and Ile776 | cleavage site, MMP-1 [12]: between Sar775 and Ile776 | cleavage site, MMP-13 [13]: between Sar775 and Ile776 | Tm lower than that of parent THP by [5]: 20 °C

(GPO)4GPQGIAGQRGVVG-NLeu-O(GPO)4-NH2 [MS-7]
cleavage site, MT1-MMP [10]: Gly775–Ile776 bond | cleavage site, MMP-8 [11]: Gly775–Ile776 bond | cleavage site, MMP-1 [12]: Gly775–Ile776 bond | difference in MMP-13 hydrolysis versus parent THP ([13]; 37 °C, RP-HPLC, peptomer better substrate than parent THP): 2 fold | cleavage site, MMP-13 [13]: Gly775–Ile776 bond

(GPO)4GPQGWAGQRGVVG-NLeu-O(GPO)4-NH2 [MS-10]
cleavage site, MT1-MMP [10]: Gly775-Trp776 bond; also recorded: occurring at several bonds | cleavage site, MMP-8 [11]: Gly775-Trp776 bond | cleavage site, MMP-13 [13]: Gly775-Trp776 bond

Ac-(GPO)4-GP-Lys(Mca)-G-Sar-AGQRGV-Lys(Dnp) G-NLeu-O(GPO)4-NH2 [Ac-pfTHP-1]
hydrolysis by MMP-3 [14]: not able to hydrolyze | hydrolysis of fluorogenic peptomer by MMP-1 [6]: unable to hydrolyze | hydrolysis by MMP-1 [6, 15]: < 1% | hydrolysis by MMP-13 [7, 16]: 65% | cleavage site of fluorogenic peptomer, MMP-13 [7]: between Gly778 and Gln779 | hydrolysis of fluorogenic peptomer by MMP-8 [8]: unable to hydrolyze | hydrolysis by MMP-8 [8, 15]: < 2% | hydrolysis by MT1-MMP [9, 16]: 22% | cleavage sites of fluorogenic peptomer, MT1-MMP [9]: Gly781–Val782 and Arg780–Gly781 bonds
